Assay [1] has as its target Human immunodeficiency virus type 1 reverse transcriptase (Human immunodeficiency virus 1, UniProt Q72547). Nature of the assay: Inhibitory concentration required against Reverse transcriptase (RT). In outline: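 Wild-type HIV-1 RT (1.0 μg) extends -47 primer annealed to single-stranded M13mp18 DNA. Run 30 min at 37 °C, then TCA-precipitated, filtered, scintillation counted; duplicate.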

In assay [2] the test system is CCRF-CEM. Briefly: Effective concentration required to protect Human T-Lymphocyte (CEM) cells against cytopathogenicity of HIV-2 (ROD). The assay is classed as functional, cell-based. In outline:
(§1)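 CEM cells at 4.5×10^5 cells/mL infected with 100 CCID50/mL of HIV-1 or HIV-2, then mixed 1:1 with compound dilutions (final 200, 40, 8, 0.32, 0.062 μg/mL) and held at 37 °C. Syncytia counted microscopically after 4–5 days. EC50 is the concentration preventing syncytium formation by 50%.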
On the technique in general: Protection from cytopathic effect is a common read-out in antiviral testing.

In assay [3] the test system is CCRF-CEM. Briefly: Cytostatic concentration required to inhibit Human T-Lymphocyte (CEM) cells proliferation caused by HIV-1 (IIIB). In kind it is functional. An outline of the steps:
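CEM cell proliferation measured; value is concentration inhibiting proliferation by 50%.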

Assay [4] has as its system CCRF-CEM. Nature of the assay: Effective concentration required to protect activity Human CEM/TK- cells against cytopathogenicity of HIV virus. In kind it is functional, cell-based.
Another assay deals with MT2. Nature of the assay: Effective concentration required to protect MT-2 cells against cytopathogenicity of HIV-1 LAI. Conditions: Homo sapiens. In kind it is functional, cell-based. An outline of the steps: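 MT-2 cells (2×10^3) challenged with 100 TCID50 HIV-1 LAI and cultured with compound. MTT read-out on day 7 gives EC50 for 50% protection; run in duplicate.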
Assay [5] is described as follows: Effective concentration required to inhibit P24 antigen production in PHA-PBM cells exposed to HIV-1 LAI. The assay is classed as functional, cell-based. Conditions: Homo sapiens, PBMC. An outline of the steps: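 PHA-stimulated PBM cells at 1×10^6/mL exposed to 50 TCID50 HIV-1 LAI with 10-fold serial drug dilutions, triplicate. p24 antigen measured by radioimmunoassay after 7 days of culture. EC50 set against p24 in drug-free controls.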

A further assay relates to MT4. Briefly: Effective concentration required to protect MT-4 cells against cytopathogenicity of HIV-1 LAI. In kind it is functional, cell-based. Conditions: Homo sapiens. In outline:
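MT-4 cells (3×10^4) exposed to 100 TCID50 HIV-1 LAI and cultured with compound. Viability read by MTT assay on day 5. EC50 taken as 50% protection against cytopathogenicity; duplicate assays.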

Assay [6] relates to CCRF-CEM. Briefly: Effective concentration required to protect Human T-Lymphocyte (CEM) cells against cytopathogenicity of HIV-1 (IIIB). The assay is classed as functional, cell-based. An outline of the steps:
as §1

pEC50, pIC50: −log10 of the molar value.

Usually pIC50 stands for the IC50 on a negative log10 scale, so that one unit is a factor of ten. Low values mean a high IC50, high ones a low IC50. For orientation: pEC50 means the EC50 on a negative log10 scale, so that one unit is a factor of ten. In general, CC50 refers to the concentration that lowers cell viability or growth by half. A low value points to harm at low concentration.

For the molecule `Cc1cn([C@H]2C=C[C@@H](COP(=O)(O)OP(=O)(O)OP(=O)(O)O)O2)c(=O)[nH]c1=O`, the negative-log IC50 (pIC50) in assay [1] was 7.10.

For `Cc1cn([C@H]2C=C[C@]3(CO)C[C@H]23)c(=O)[nH]c1=O`, the pEC50 with CCRF-CEM [2] is 5.84; in the assay with CCRF-CEM [4] it was < 3.60; with MT2, 5.21; in assay [5] it was 7.22; with MT4 it was 5.16; with CCRF-CEM [6], 6.02. In the assay on CCRF-CEM [3], the CC50 was > 250000 nM.

`Cc1cn([C@H]2C=C[C@]3(COP(=O)(O)OP(=O)(O)OP(=O)(O)O)C[C@H]23)c(=O)[nH]c1=O` showed a pIC50 in assay [1] of 6.19.

As for `Cc1cn([C@H]2C=C[C@@H](CO)O2)c(=O)[nH]c1=O` [STAVUDINE], the pEC50 in the assay with CCRF-CEM [2] was 6.40; in the assay on CCRF-CEM [4] it was 4.57; with MT2, 5.74; in assay [5] it was 7.40; with MT4, 6.15; in the assay on CCRF-CEM [6], 6.68. This molecule returned a CC50 in the assay with CCRF-CEM [3] of 93000 nM.

On to `Cc1cn([C@H]2C[C@H](N=[N+]=[N-])[C@@H](CO)O2)c(=O)[nH]c1=O` [ZIDOVUDINE], for which the pEC50 with MT2 is 7.52; in the assay on MT4 it was 7.70.

The values above are taken from ChEMBL document CHEMBL1145988, “A conformationally locked analogue of the anti-HIV agent stavudine. An important correlation between pseudorotation and maximum amplitude” (J Med Chem, 2003).
